In brackets after ≈: the same amount, converted by molar mass.
Legend:
Liver = assay: Drug metabolism in mouse liver microsomes assessed as position 4/6 CH3 cleavage by LC-MS analysis; type: ADME
Liver microsome = assay: Drug metabolism in rat liver microsomes assessed as position 4/6 CH3 cleavage by LC-MS analysis; type: ADME
[1] = Half life in mouse liver microsomes by HPLC analysis in presence of NADPH; type: ADME
Outline: (§1)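 Male mouse or rat liver microsomes. Each run was done in triplicate, with a matching control that had no cofactor added. Samples were taken at set times, and the remaining non-degraded compound was quantified by analytical HPLC peak area. Half-life was calculated from linear plots.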

[2] = Thermodynamic solubility in PBS buffer at 1 mg after 12 hrs by HPLC analysis; type: physicochemical; conditions: read-out: Therm_solubility
Outline: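 Solubility was measured in PBS, with the dissolved compound quantified by HPLC. The HPLC setup has a lower detection limit.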

U2OS = assay: Cytotoxicity against human U2OS cells assessed as reduction in cell viability after 72 hrs by celltiter Glo assay; type: functional, cell-based
Outline: (§2)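 Antiproliferative IC50 was determined against viable cells using a luminescent ATP read-out.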

MDA-MB-231 = assay: Cytotoxicity against human MDA-MB-231 cells assessed as reduction in cell viability after 72 hrs by celltiter Glo assay; type: functional, cell-based; conditions: MDA-MB-231, 72 h; outline: as §2
[3] = Half life in rat liver microsomes by HPLC analysis in presence of NADPH; type: ADME; outline: as §1
[4] = Cytotoxicity against human SCC114 cells assessed as reduction in cell viability after 24 hrs by MTT assay; type: functional, cell-based; conditions: SCC114, 24 h
HeLa = assay: Cytotoxicity against human HeLa cells assessed as reduction in cell viability after 24 hrs by MTT assay; type: functional, cell-based

Row | SMILES | Drug metabolism (Liver) | Drug metabolism (Liver microsome) | half-life [1] [min] | solubility thermodynamic at 12 h [2] [µg/mL] | half-life [3] [min] | IC50 (U2OS) [µM] | IC50 (MDA-MB-231) [µM] | IC50 [4] [µM] | IC50 (HeLa) [µM]
1 | [2H]C([2H])([2H])OC1=CC(=O)C[C@@H](C)[C@]12Oc1c(Cl)c(OC)cc(OC)c1C2=O | metabolite_detected | metabolite_detected | – | – | – | – | – | – | –
2 | COc1cc(OC)c2c(c1Cl)O[C@]1(C2=O)C(OCc2ccccc2)=C/C(=N\O)C[C@H]1C | – | – | 45 | 3 (≈ 6.76 µM) | 57 | 1.61 | 1.29 | – | –
3 | COC1=CC(=O)C[C@@H](C)[C@]12Oc1c(Cl)c(OC)cc(OC)c1C2=O [GRISEOFULVIN] | – | – | 37 | 7.7 (≈ 21.8 µM) | 58 | 22.4 | 25.3 | 35 | 75
4 | COc1cc(OC)c2c(c1Cl)O[C@]1(C2=O)C(OCc2ccccc2)=C/C(=N\OCC(=O)O)C[C@H]1C | – | – | 339 | > 1000 | 449 | 14.1 | 10.1 | – | –

Now from value to compound, other results behind:

Row | Drug metabolism (Liver) | Drug metabolism (Liver microsome) | half-life [1] [min] | solubility thermodynamic at 12 h [2] [µg/mL] | half-life [3] [min] | SMILES | IC50 (U2OS) [µM] | IC50 (MDA-MB-231) [µM] | IC50 [4] [µM] | IC50 (HeLa) [µM]
5 | – | – | 27 | 0.3 (≈ 0.7 µM) | 60 | COc1cc(OC)c2c(c1Cl)O[C@]1(C2=O)C(OCc2ccccc2)=CC(=O)C[C@H]1C | 1.45 | 1.62 | – | –
6 | – | – | 31 | < 0.3 | 53 | COc1cc(OC(F)F)c(Cl)c2c1C(=O)[C@@]1(O2)C(OCc2ccccc2)=CC(=O)C[C@H]1C | 5.56 | 5.34 | – | –
7 | – | – | 11 | < 0.3 | 26 | COc1cc(OC(F)F)c2c(c1Cl)O[C@]1(C2=O)C(OCc2ccccc2)=CC(=O)C[C@H]1C | 14.3 | 11.8 | – | –
